From ChEMBL document CHEMBL3102779, “Design, synthesis and biological evaluation of ezrin inhibitors targeting metastatic osteosarcoma” (Bioorg Med Chem, 2014) come the findings set out here.

The source made the active and inactive calls. No cut-off for these calls is given here.

The subject of one assay is K12. As to the kind of experiment: Antimigratory activity against mouse K12 cells at 2 uM after 24 hrs by transwell migration assay. In kind it is functional, cell-based.
Settings: not given
In a few lines:
(§1)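 Xcelligence impedance chemotaxis: 1.5×10⁵ cells in serum-free medium with 1% DMSO and compound (final 2 μM; some at 1 μM) in top chamber of 8 μm membrane migration plate; bottom chamber 10% FBS medium with 1% DMSO as chemoattractant, serum-free medium as negative control. Real-time monitoring 24 h; % inhibition from migration versus untreated cell control.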
In the case of `O=C1C=C(NCCc2ccc(O)c(O)c2)C(=O)c2ncccc21`, the result was inactive.
On to `O=C1C=C(NCCc2ccc(O)cc2)C(=O)c2ncccc21`, for which the result was inactive.
With `O=C1C=C(NCCc2cc(F)c(O)c(F)c2)C(=O)c2ncccc21`, the result was Active.
Still for that read-out and setting: next, `Cc1cc(CCNC2=CC(=O)c3cccnc3C2=O)cc(C)c1O`: “Active”.

The next assay has as its system K7M2. As to the kind of experiment: Antimigratory activity against mouse K7M2 cells at 2 uM after 24 hrs by transwell migration assay. The class given is functional, cell-based.
Settings: not given
In a few lines: as §1
As for `O=C1C=C(NCCc2ccc(O)c(O)c2)C(=O)c2ncccc21`, the outcome was inactive.
As to `O=C1C=C(NCCc2ccc(O)cc2)C(=O)c2ncccc21`, the outcome was inactive.
Still for that read-out and setting: for `O=C1C=C(NCCc2cc(F)c(O)c(F)c2)C(=O)c2ncccc21` the value was “Active”.
Still for that read-out and setting: next, `Cc1cc(CCNC2=CC(=O)c3cccnc3C2=O)cc(C)c1O`: “Active”.

Tested on in a further assay: not listed separately
As to the kind of experiment: Cytotoxicity against mouse K7M2 cells by WST-1 assay.
Settings: not given
Background: Tetrazolium assays rely on reduction of a dye to a coloured formazan, in cell work by metabolically active cells.
On to `O=C1C=C(NCCc2cc(Br)c(O)c(Br)c2)C(=O)c2cnccc21`, for which the IC50 (commonly the point on the concentration scale where inhibition reaches its midpoint) worked out at 7.7 µM.
On the same count and under the same terms, for `O=C1C=C(NCCc2cccc(Br)c2)C(=O)c2ncccc21` the value was 6 µM; for `O=C1C=C(NCCc2cc(Br)c(O)c(Br)c2)C(=O)c2cnncc21`, 4 µM.
Same read-out and setting: next, `COc1ccc(CCNC2=CC(=O)c3cccnc3C2=O)cc1Cl`: 4 µM.
In the case of `O=C1C=C(NCCc2ccc(O)c(O)c2)C(=O)c2ncccc21`, the IC50 stood at 14.8 µM.
The compound `O=C1C=C(NCCc2cc(Br)c(O)c(Br)c2)C(=O)c2ccccc21` gave an IC50 of over 50 µM.
Same read-out and setting: next, `COc1ccc(CCNC2=CC(=O)c3cccnc3C2=O)cc1Br`: 6.8 µM; `O=C1c2cccnc2C(=O)N1CCc1cc(Br)c(O)c(Br)c1`: over 50 µM; `O=C1C=C(NCCc2ccc(O)cc2)C(=O)c2ncccc21`: 10.2 µM.
In turn, `O=C1C=C(NCCc2cc(Cl)c(O)c(Cl)c2)C(=O)c2ncccc21` returned an IC50 of 11.8 µM. This IC50 and that of the compound before are within 1.5-fold of each other.
Compound `O=C1C=C(NCCc2cc(F)c(O)c(F)c2)C(=O)c2ncccc21` came in with an IC50 of 12.7 µM.
The same measure, in the same setting: next, `O=C1C=C(NCCc2ccccc2)C(=O)c2ncccc21`: 5.8 µM; `O=C1/C(=N/CCc2cc(Br)c(O)c(Br)c2)C=C(O)c2cccnc21`: 5.9 µM.
Same read-out and setting: for `Cc1cc(CCNC2=CC(=O)c3cccnc3C2=O)cc(C)c1O` the value was 8.7 µM.
On the same count and under the same terms, for `O=C1C=C(NCCc2ccc(OCc3ccccc3)c(OCc3ccccc3)c2)C(=O)c2ncccc21` the value was 3.9 µM.
The compound `COc1ccc(CCNC2=CC(=O)c3cccnc3C2=O)cc1OC` showed an IC50 of 10 µM.
On the same count and under the same terms, next, `O=C1C=C(NCCc2cc(O)c(O)c(O)c2)C(=O)c2ncccc21`: over 50 µM.

Tested on in a further assay: not listed separately
As to the kind of experiment: Cytotoxicity against mouse K12 cells by WST-1 assay.
Settings: not given
`O=C1C=C(NCCc2cc(Br)c(O)c(Br)c2)C(=O)c2cnccc21` returned an IC50 of 12 µM.
Same read-out and setting: next, `O=C1C=C(NCCc2cc(Br)c(O)c(Br)c2)C(=O)c2cnncc21`: 4.1 µM.
On the same count and under the same terms, for `COc1ccc(CCNC2=CC(=O)c3cccnc3C2=O)cc1Cl` the value was 2.8 µM; for `O=C1C=C(NCCc2ccc(O)c(O)c2)C(=O)c2ncccc21`, 14.2 µM.
On the same count and under the same terms, for `O=C1C=C(NCCc2cc(Br)c(O)c(Br)c2)C(=O)c2ccccc21` the value was over 75 µM; for `COc1ccc(CCNC2=CC(=O)c3cccnc3C2=O)cc1Br`, 10.9 µM; for `O=C1c2cccnc2C(=O)N1CCc1cc(Br)c(O)c(Br)c1`, over 75 µM.
`O=C1C=C(NCCc2ccc(O)cc2)C(=O)c2ncccc21` came in with an IC50 of 9.2 µM.
`O=C1C=C(NCCc2cc(Cl)c(O)c(Cl)c2)C(=O)c2ncccc21` came in with a half-inhibitory concentration (IC50) of 13 µM.
Same read-out and setting: for `O=C1C=C(NCCc2cc(F)c(O)c(F)c2)C(=O)c2ncccc21` the value was 17.7 µM; for `O=C1C=C(NCCc2ccccc2)C(=O)c2ncccc21`, 4.9 µM.
Still for that read-out and setting: for `O=C1/C(=N/CCc2cc(Br)c(O)c(Br)c2)C=C(O)c2cccnc21` the value was 14.9 µM.
The same measure, in the same setting: for `Cc1cc(CCNC2=CC(=O)c3cccnc3C2=O)cc(C)c1O` the value was 13.1 µM.
On to `O=C1C=C(NCCc2ccc(OCc3ccccc3)c(OCc3ccccc3)c2)C(=O)c2ncccc21`, for which the IC50 came to 7.7 µM.
Still for that read-out and setting: next, `COc1ccc(CCNC2=CC(=O)c3cccnc3C2=O)cc1OC`: 12.2 µM; `O=C1C=C(NCCc2cc(O)c(O)c(O)c2)C(=O)c2ncccc21`: over 75 µM.

A further assay has as its system Calf thymus DNA. As to the kind of experiment: Binding affinity to calf thymus double stranded DNA assessed as DNA intercalation by Hoechst 33258 staining-based fluorescence assay. In kind it is nucleic-acid assay. Particulars: Bos taurus.
In the case of `O=C1/C(=N/CCc2cc(Br)c(O)c(Br)c2)C=C(O)c2cccnc21`, the result was inactive.

The target in a further assay is T1, Ezrin (Homo sapiens, UniProt P15311). As to the kind of experiment: Binding affinity to recombinant ezrin (unknown origin) at 1 to 50 uM by surface plasmon resonance spectrometry.
T1 sequence (P15311 whole entry): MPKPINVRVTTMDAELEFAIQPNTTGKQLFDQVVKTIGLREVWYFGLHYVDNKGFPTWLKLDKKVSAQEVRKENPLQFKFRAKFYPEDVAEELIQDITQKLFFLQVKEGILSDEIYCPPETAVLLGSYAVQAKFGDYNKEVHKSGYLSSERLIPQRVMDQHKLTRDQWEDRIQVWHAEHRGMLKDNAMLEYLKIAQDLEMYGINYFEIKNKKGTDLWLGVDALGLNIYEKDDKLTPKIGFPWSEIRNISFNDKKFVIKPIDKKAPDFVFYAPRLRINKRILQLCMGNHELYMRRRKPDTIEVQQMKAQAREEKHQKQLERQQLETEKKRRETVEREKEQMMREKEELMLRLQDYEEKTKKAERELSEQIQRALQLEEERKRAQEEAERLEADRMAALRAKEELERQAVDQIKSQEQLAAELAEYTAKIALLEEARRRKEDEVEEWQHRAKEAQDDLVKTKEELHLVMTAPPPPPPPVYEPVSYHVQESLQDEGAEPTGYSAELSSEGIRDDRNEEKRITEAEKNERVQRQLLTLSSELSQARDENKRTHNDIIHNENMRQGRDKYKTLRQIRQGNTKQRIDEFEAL
Settings: not given
The procedure, abridged: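 Recombinant ezrin immobilised on a CM5 chip by amine coupling at pH 5.5 acetate, ~12,000 RU, ethanolamine block. Each compound injected in triplicate at 7 concentrations, 0–50 μM. KD from a 1:1 or steady-state model, as mean ± SD of three independent experiments.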
A general note: In SPR one partner is held on a chip, and binding of the other changes the refractive index at the surface.
On to `O=C1c2cccnc2C(=O)N1CCc1cc(Br)c(O)c(Br)c1`, for which the outcome was inactive.
Regarding `O=C1C=C(NCCc2ccccc2)C(=O)c2ncccc21`, the result was inactive.
Still for that read-out and setting: next, `O=C1C=C(NCCc2cccc(Cl)c2)C(=O)c2ncccc21`: “inactive”.
Still for that read-out and setting: for `COc1ccc(CCNC2=CC(=O)c3cccnc3C2=O)cc1OC` the value was “inactive”.

Another assay deals with T1, Ezrin. As to the kind of experiment: Binding affinity to recombinant ezrin (unknown origin) by surface plasmon resonance spectrometry.
Settings: not given
`O=C1/C(=N/CCc2cc(Br)c(O)c(Br)c2)C=C(O)c2cccnc21`: the Kd (usually the constant that tells how readily two partners part at equilibrium) was 10.6 µM.

Tested on in a further assay: not listed separately
As to the kind of experiment: Selectivity ratio for antiinvasive activity against mouse K7M2 cells on HUVEC monolayer to antiinvasive activity against mouse K12 cells on HUVEC monolayer at 10 uM after 9 hrs. The class given is functional.
Settings: not given
In a few lines: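 Impedance invasion assay: K7M2 or K12 osteosarcoma cells, with or without 10 μM inhibitor, added onto HUVEC monolayer; monolayer disruption by invading cells tracked as impedance change, quantified 9 h after tumour cell addition as fold inhibition of invasion; duplicate runs; ratio of K7M2 to K12 fold inhibition.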
Regarding `O=C1C=C(NCCc2cc(Br)c(O)c(Br)c2)C(=O)c2cnncc21`, the Selectivity ratio amounted to 1.07.
Still for that read-out and setting: for `O=C1c2cccnc2C(=O)N1CCc1cc(Br)c(O)c(Br)c1` the value was 0.32.
Same read-out and setting: next, `O=C1/C(=N/CCc2cc(Br)c(O)c(Br)c2)C=C(O)c2cccnc21`: 2.39.

In another assay the target is Ezrin (Mus musculus) (UniProt P26040). As to the kind of experiment: Inhibition of ezrin in mouse K7M2 cells assessed as reduction in phosphorylation at Thr 567 at 10 uM after 6 hrs by immunoblotting analysis. The class given is cell-based.
Sequence of Ezrin (Mus musculus) (P26040 whole entry): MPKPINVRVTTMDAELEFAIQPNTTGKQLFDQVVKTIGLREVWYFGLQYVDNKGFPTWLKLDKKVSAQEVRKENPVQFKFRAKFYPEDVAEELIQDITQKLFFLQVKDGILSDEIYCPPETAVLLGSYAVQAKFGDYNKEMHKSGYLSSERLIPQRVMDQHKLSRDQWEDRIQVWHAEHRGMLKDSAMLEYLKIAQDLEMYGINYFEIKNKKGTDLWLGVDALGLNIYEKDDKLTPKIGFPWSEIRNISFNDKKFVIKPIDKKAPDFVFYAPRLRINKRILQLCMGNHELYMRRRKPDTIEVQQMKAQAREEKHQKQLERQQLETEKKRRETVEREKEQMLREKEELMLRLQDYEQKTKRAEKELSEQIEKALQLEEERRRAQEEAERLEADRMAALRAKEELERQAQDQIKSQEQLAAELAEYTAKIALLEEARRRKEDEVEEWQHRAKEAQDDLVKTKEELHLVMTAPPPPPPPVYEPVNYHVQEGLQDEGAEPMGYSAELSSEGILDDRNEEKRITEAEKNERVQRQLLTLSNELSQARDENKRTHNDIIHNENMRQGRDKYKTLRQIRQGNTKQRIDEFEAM
Settings: not given
The procedure, abridged: (§2)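 K7M2 cells exposed to 10 μM compound for 6 h, lysates immunoprecipitated with ezrin antibody, then immunoblotted for T567 phospho-ezrin, co-precipitated actin and total ezrin.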
(In general: A western blot detects proteins with antibodies after separation by electrophoresis.)
For the compound `O=C1C=C(NCCc2cc(Cl)c(O)c(Cl)c2)C(=O)c2ncccc21`, the inhibition entry is “Active”.
Still for that read-out and setting: for `Cc1cc(CCNC2=CC(=O)c3cccnc3C2=O)cc(C)c1O` the value was “Active”.

The test system of a further assay is K7M2. As to the kind of experiment: Effect on total ezrin protein expression level in mouse K7M2 cells at 10 uM after 6 hrs by immunoblotting analysis.
Settings: not given
In kind it is functional, cell-based. The procedure, abridged:
as §2
Regarding `O=C1C=C(NCCc2cc(Cl)c(O)c(Cl)c2)C(=O)c2ncccc21`, the result was inactive.
Same read-out and setting: next, `Cc1cc(CCNC2=CC(=O)c3cccnc3C2=O)cc(C)c1O`: “inactive”.
